Results collected from several papers.
Target: Aurora kinase C (AURKC, Homo sapiens, UniProt Q9UQB9)
One construct used (Q9UQB9 1-309): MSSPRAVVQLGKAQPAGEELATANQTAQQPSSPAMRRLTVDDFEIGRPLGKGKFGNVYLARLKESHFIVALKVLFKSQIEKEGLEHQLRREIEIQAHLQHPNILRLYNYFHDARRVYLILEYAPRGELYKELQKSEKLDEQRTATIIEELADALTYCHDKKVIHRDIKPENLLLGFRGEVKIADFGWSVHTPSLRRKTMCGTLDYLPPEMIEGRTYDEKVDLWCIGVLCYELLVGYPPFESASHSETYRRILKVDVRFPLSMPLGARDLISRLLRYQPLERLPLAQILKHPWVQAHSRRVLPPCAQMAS

| Compound | effect on | mode | technique | concentration | measurement | value |
| --- | --- | --- | --- | --- | --- | --- |
| CC(C)(C)c1cc(C=C(C#N)C#N)cc(Br)c1O | enzyme activity | inhibitor |  | 0.5 µM | remaining activity | 87.6% |
| COc1cc(Nc2ncc(F)c(Nc3ccc4c(n3)NC(=O)C(C)(C)O4)n2)cc(OC)c1OC | binding |  | competition with immobilised ligand | 10 µM | inhibition | 95% |
| COc1ncccc1-c1cnn2ccc(N3CCN(C(=O)OC(C)C)CC3)nc12 | binding |  | competition with immobilised ligand | 1 µM | remaining binding | 56% |
| Cn1cncc1[C@](O)(COc1ccc(C#N)cc1-c1ccc(OC(F)(F)F)cc1)c1ccc(C#N)cc1 | cell-free assay |  | competition with immobilised ligand | 1 µM | remaining binding | 100% |
| Cn1cc(-c2cc(F)cc(N3CCn4c(cc5c4CCCC5)C3=O)c2CO)cc(Nc2ccc(N3CCN(C4COC4)CC3)cn2)c1=O | enzyme activity | inhibitor |  | 0.1 µM | inhibition | 5% |
| C#Cc1n[nH]c2c(-c3cn(C(C)c4ccccn4)c(=O)[nH]c3=O)cc(F)cc12 (stereo not shown) | enzyme activity | inhibitor |  | 1 µM | inhibition | 1.7% |
| N#CC1(c2ccccn2)CCN(Cc2cc(C(=O)O)c(=O)n3ccccc23)CC1 | cell-free assay |  | competition with immobilised ligand | 1 µM | remaining binding | 94% |
| O=c1[nH]c2ccccc2n1C1CCN(Cc2ccc(-c3[nH]c4cc5ncnc5cc4nc3-c3ccccc3)cc2)CC1 | cell-free assay |  |  | 0.5 µM | remaining signal | 96% |
| Cn1cc(-c2cccc(N3CCc4c(sc5c4CC(C)(C)C5)C3=O)c2CO)cc(Nc2ccncn2)c1=O | enzyme activity | inhibitor |  | 1 µM | inhibition | 5% |
| Nc1ncc(-c2nc(N3CCOCC3)nc(N3CCOCC3)n2)c(C(F)F)n1 | binding |  | competition with immobilised ligand | 10 µM | remaining binding | 91% |
